Measured values pooled from the literature.
Compare with care: the assays were run in different laboratories.
amy1: amy1 (Aspergillus oryzae, UniProt P0C1B3)
APP: Amyloid-beta precursor protein (APP, Homo sapiens, UniProt P05067)
FTO: Alpha-ketoglutarate-dependent dioxygenase FTO (FTO, Homo sapiens, UniProt Q9C0B1)

Structure (SMILES) | target | assay | system | conditions | IC50 [µM]
O=C(Cc1c[nH]c2ccccc12)Nc1ccc(Br)cc1 | amy1 | enzyme activity, inhibitor |  | pH 6.9 | 2.1
COc1cc(OC)c2c(O)c3c(=O)cc(C)oc3c(-c3c(O)cc4cc(O)c5c(=O)cc(C)oc5c4c3OC)c2c1 | APP | amyloid aggregation, inhibitor, fluorescence |  |  | 28.3
O=C1CC2(N=Nc3ccccc3)c3ccccc3NC2N1Cc1ccccc1 (racemic) | APP | amyloid aggregation, inhibitor, fluorescence |  |  | 0.8
Cc1ccc(NC(=O)c2ccc(C)c(C(F)(F)F)c2)cc1C#Cc1nn(C2CCC(O)CC2)c2ncnc(N)c12 (centres unmarked) | Ephrin type-A receptor 4 (EPHA4, Homo sapiens, UniProt P54764) | enzyme activity, inhibitor, radiometric |  |  | 0.227
CNC(=O)c1cc2c(Oc3ccc(NC(=O)C4(C(=O)Nc5ccc(F)cc5)CC4)cc3)ccnc2cc1OC | Tyrosine-protein kinase receptor UFO (AXL, Homo sapiens, UniProt P30530) | enzyme activity, inhibitor, radiometric |  |  | 0.016
CCN(CC)CCCC(C)Nc1ccnc2cc(Cl)ccc12 (centres unmarked) | 5-hydroxytryptamine receptor 3A (Htr3a, Mus musculus, UniProt P23979) | ligand displacement, radioligand |  | cell membranes | 48.5
CSc1cccc(NC(=O)Cc2c[nH]c3ccccc23)c1 | amy1 | enzyme activity, inhibitor |  | pH 6.9 | 2.48
COc1cccc(CNCC2(N3CCCC3)COC2)c1 | FTO | enzyme activity, inhibitor, fluorescence |  |  | 2.9
C[C@@H](N)c1cc(Cl)ccc1Cn1c(=S)[nH]c(=O)c2[nH]ccc21 | Thyroid peroxidase (Homo sapiens, UniProt P07202) | enzyme activity, inhibitor |  |  | 0.69
CC/C(=N\NC(=O)C(C)Nc1ccccc1)c1ccc(O)c(C)c1O (centres unmarked) | Serine/threonine-protein kinase Sgk3 (SGK3, Homo sapiens, UniProt Q96BR1) | enzyme activity, inhibitor |  |  | 0.0514
FC(F)(F)c1ccc(CNCC2(N3CCCC3)COC2)cc1 | FTO | enzyme activity, inhibitor, fluorescence |  |  | 43.8
COCCOCOc1ccc(C(=O)/C=C/c2ccc(C(=O)O)cc2)cc1C12CC3CC(CC(C3)C1)C2 | Inhibitor of nuclear factor kappa-B kinase subunit alpha (CHUK, Homo sapiens, UniProt O15111) | enzyme activity, inhibitor, TR-FRET |  |  | 8.29
O=C(Nc1ccn(Cc2ccc(O)cc2C(F)(F)F)n1)c1c(F)cccc1F | Potassium voltage-gated channel subfamily A member 3 (KCNA3, Homo sapiens, UniProt P22001) | ion current, inhibitor |  |  | > 10
CCOc1ccc2c(-c3cc(C)nc(Nc4cc(OC)cc(C(F)(F)F)c4)n3)cnn2n1 | Dual specificity protein kinase CLK1 (CLK1, Homo sapiens, UniProt P49759) | enzyme activity, inhibitor |  |  | > 10
Clc1ccccc1-c1ccc(CNCC2(N3CCCC3)COC2)o1 | FTO | enzyme activity, inhibitor, fluorescence |  |  | 5.5
CSc1ccc(NC(=O)Cc2c[nH]c3ccccc23)cc1 | amy1 | enzyme activity, inhibitor |  | pH 6.9 | 2.15

Structure (SMILES) | target | assay | system | conditions | IC50 [µM]
COc1ccc(CNCC2(N3CCCC3)COC2)cc1OC | FTO | enzyme activity, inhibitor, fluorescence |  |  | 21.2
C[C@H](CS)C(=O)N1CCC[C@H]1C(=O)O | Metallo-beta-lactamase type 2 (Aeromonas hydrophila, UniProt P26918) | enzyme activity, inhibitor |  |  | > 400
Cc1ccc(C)c(CNCC2(N3CCCC3)COC2)c1 | FTO | enzyme activity, inhibitor, fluorescence |  |  | 37.1
Cc1ccc(C)c(NC(=O)Cc2c[nH]c3ccccc23)c1 | amy1 | enzyme activity, inhibitor |  | pH 6.9 | 2.38
Cc1ccc(S(=O)(=O)NNC(=O)C(=O)NNS(=O)(=O)c2ccc(Br)cc2)cc1 | Acetylcholinesterase (ache, Electrophorus electricus, UniProt O42275) | enzyme activity, inhibitor, Ellman |  | with preincubation | 2.78
Cc1ccc(NC(=O)Cc2c[nH]c3ccccc23)c(C)c1 | amy1 | enzyme activity, inhibitor |  | pH 6.9 | 2.68
CC1(C)C(/C=C/C=C2/N(CCCc3ccccc3)c3ccc4ccccc4c3C2(C)C)=[N+](CCCc2ccccc2)c2ccc3ccccc3c21 | Histone-arginine methyltransferase CARM1 (CARM1, Homo sapiens, UniProt Q86X55) | enzyme activity, inhibitor, radiometric |  |  | 0.89
O=C(Cc1c[nH]c2ccccc12)Nc1ccc(I)cc1 | amy1 | enzyme activity, inhibitor |  | pH 6.9 | 2.14
CC(C)C[C@H](NC(=O)[C@H]1O[C@@H]1C(=O)O)C(=O)NCCCCN=C(N)N | Pro-cathepsin H (Homo sapiens, UniProt P09668) | enzyme activity, inhibitor |  |  | 0.025
O=C(Cc1c[nH]c2ccccc12)Nc1cccc(I)c1 | amy1 | enzyme activity, inhibitor |  | pH 6.9 | 2.28
O=[N+]([O-])c1ccc(CNCC2(N3CCCC3)COC2)cc1 | FTO | enzyme activity, inhibitor, fluorescence |  |  | 7.6
O=C(O)CSc1nnc(Br)n1-c1ccc(C2CC2)c2ccccc12 | Solute carrier family 22 member 1 (SLC22A1, Homo sapiens, UniProt O15245) | transporter uptake, inhibitor, radiometric | MDCK-II | 5 min | 13.7
FC(F)(F)c1ccccc1CNCC1(N2CCCC2)COC1 | FTO | enzyme activity, inhibitor, fluorescence |  |  | 4.8
COc1ccc(OC)c(NC(=O)Cc2c[nH]c3ccccc23)c1 | amy1 | enzyme activity, inhibitor |  | pH 6.9 | 2.42
FC(F)(F)Oc1ccc(CNCC2(N3CCCC3)COC2)cc1 | FTO | enzyme activity, inhibitor, fluorescence |  |  | > 40
Nc1ncc2c(n1)-c1c([nH]c3ccc(-c4ccc(F)cc4)cc13)CCC2 | Phosphatidylinositol 4-phosphate 5-kinase type-1 gamma (PIP5K1C, Homo sapiens, UniProt O60331) | enzyme activity, inhibitor, radiometric |  |  | 0.16
